Columns and labels:
[1] = Inhibition of GARFTase in Chinese Hamster PC43-10 cells expressing human RFC assessed as reduction in cell growth after 96 hrs by Cell-Titer Blue assay; conditions: Cricetulus griseus, PC43-10, 96 h
In short: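 PC43-10 (RFC) or R2/PCFT4 (PCFT) CHO, grown in α-MEM + 10% bovine calf serum + G418 (1 mg/mL). ~2000 cells/well exposed to 0–1000 nM drug in folate-free RPMI 1640 with 10% dialyzed FBS and 25 nM leucovorin for 96 h. Viability by Cell-Titer Blue fluorescence; IC50 as 50% growth inhibition relative to drug-free cells; mean of 5–16 experiments.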

[2] = Inhibition of GARFTase in Chinese Hamster MTXRII-OuaR2-4/RFC/FRalpha/PCFT-null R2 cells assessed as reduction in cell growth after 96 hrs by Cell-Titer Blue assay; type: cell-based; conditions: Cricetulus griseus, R2, 96 h
Cricetulus griseus [3] = species on record: Cricetulus griseus; assay: Potency index, ratio of (2S)-2-[[4-[4-(2-amino-4-oxo-3,7-dihydropyrrolo[2,3-d]pyrimidin-6-yl)butyl]benzoyl]amino]pentanedioic acid IC50 to compound IC50 for GARFTase in Chinese Hamster RT16 cells expressing human FRalpha assessed as reduction in cell growth after 96 hrs by Cell-Titer Blue assay; type: cell-based
In short: (§1)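 CHO sublines from transporter-null R2 cells, expressing human FRβ (D4) or FRα (RT16), were kept in α-MEM with 10% calf serum and G418 (1 mg/mL). They were then moved to folate-free RPMI 1640 with 10% dialyzed FBS for 3 days. ~2000 cells/well were exposed to 0–1000 nM drug with 2 nM leucovorin for 96 h, ± 200 nM folic acid, and read by Cell-Titer Blue fluorescence. IC50 is 50% growth loss versus untreated cells; index is reference IC50 over compound IC50.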

[4] = Inhibition of GARFTase in Chinese Hamster RT16 cells expressing human FRalpha assessed as reduction in cell growth after 96 hrs by Cell-Titer Blue assay; type: cell-based; conditions: Cricetulus griseus, RT16, 96 h
[5] = Inhibition of GARFTase in Chinese Hamster D4 cells expressing human FRbeta assessed as reduction in cell growth after 96 hrs by Cell-Titer Blue assay; type: cell-based; conditions: Cricetulus griseus
[6] = target: T1, Trifunctional purine biosynthetic protein adenosine-3 (Homo sapiens) (UniProt P22102); assay: Potency index, ratio of (2S)-2-[[4-[4-(2-amino-4-oxo-3,7-dihydropyrrolo[2,3-d]pyrimidin-6-yl)butyl]benzoyl]amino]pentanedioic acid IC50 to compound IC50 for GARFTase in human KB cells assessed as reduction in cell growth after 96 hrs by Cell-Titer Blue assay; type: cell-based
T1 sequence (whole entry): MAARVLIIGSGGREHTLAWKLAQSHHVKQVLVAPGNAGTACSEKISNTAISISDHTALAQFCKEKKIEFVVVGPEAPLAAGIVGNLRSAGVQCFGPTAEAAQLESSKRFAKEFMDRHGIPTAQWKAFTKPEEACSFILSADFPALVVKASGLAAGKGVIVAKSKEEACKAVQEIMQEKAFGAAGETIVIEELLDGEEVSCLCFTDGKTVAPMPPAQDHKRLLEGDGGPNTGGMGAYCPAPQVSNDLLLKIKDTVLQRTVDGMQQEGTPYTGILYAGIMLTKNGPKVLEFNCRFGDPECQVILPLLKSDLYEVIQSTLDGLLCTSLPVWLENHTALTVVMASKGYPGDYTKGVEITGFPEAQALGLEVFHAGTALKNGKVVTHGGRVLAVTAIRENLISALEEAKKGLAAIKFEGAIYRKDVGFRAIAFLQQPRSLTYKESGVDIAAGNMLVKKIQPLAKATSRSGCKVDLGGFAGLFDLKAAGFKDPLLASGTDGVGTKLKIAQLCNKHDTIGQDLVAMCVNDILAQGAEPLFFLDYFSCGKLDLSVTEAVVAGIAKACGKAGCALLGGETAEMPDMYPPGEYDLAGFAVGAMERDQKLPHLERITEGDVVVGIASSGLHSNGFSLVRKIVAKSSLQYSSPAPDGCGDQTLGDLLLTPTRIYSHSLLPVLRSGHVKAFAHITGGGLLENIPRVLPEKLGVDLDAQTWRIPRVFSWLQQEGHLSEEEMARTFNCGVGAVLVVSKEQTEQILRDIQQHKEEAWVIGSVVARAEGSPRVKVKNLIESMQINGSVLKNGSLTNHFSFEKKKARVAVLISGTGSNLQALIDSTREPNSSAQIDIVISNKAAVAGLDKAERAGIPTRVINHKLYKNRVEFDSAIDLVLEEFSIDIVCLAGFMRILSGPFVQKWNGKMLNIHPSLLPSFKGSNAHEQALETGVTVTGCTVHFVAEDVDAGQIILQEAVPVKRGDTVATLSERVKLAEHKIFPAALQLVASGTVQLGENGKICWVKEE
In short: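 KB human carcinoma cells, which express RFC, FRα and PCFT, were maintained in folate-free RPMI with 10% FBS. ~2000 cells/well were exposed to 0–1000 nM drug in folate-free RPMI 1640 with 10% dialyzed FBS and 2 nM leucovorin for 96 h, ± 200 nM folic acid. Viability was read by Cell-Titer Blue fluorescence. IC50 is 50% growth loss versus untreated cells; index is reference IC50 over compound IC50.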

[7] = Inhibition of GARFTase in Chinese Hamster MTXRII-OuaR2-4 R2 cells expressing human PCFT assessed as reduction in cell growth after 96 hrs by Cell-Titer Blue assay; type: cell-based; conditions: Cricetulus griseus, R2, 96 h
Cricetulus griseus [8] = species on record: Cricetulus griseus; assay: Potency index, ratio of (2S)-2-[[4-[4-(2-amino-4-oxo-3,7-dihydropyrrolo[2,3-d]pyrimidin-6-yl)butyl]benzoyl]amino]pentanedioic acid IC50 to compound IC50 for GARFTase in Chinese Hamster D4 cells expressing human FRbeta assessed as reduction in cell growth after 96 hrs by Cell-Titer Blue assay; type: cell-based; in short: as §1

| SMILES | IC50 [1] [nM] | IC50 [2] [nM] | Ratio IC50 (Cricetulus griseus [3]) | IC50 [4] [nM] | IC50 [5] [nM] | Ratio IC50 [6] | IC50 [7] [nM] | Ratio IC50 (Cricetulus griseus [8]) |
| --- | --- | --- | --- | --- | --- | --- | --- | --- |
| Nc1nc2[nH]c(CCCc3ccc(C(=O)N[C@@H](CCC(=O)O)C(=O)O)cc3)cc2c(=O)[nH]1 | 649 | > 1000 |  |  |  |  |  |  |
| Nc1nc2[nH]c(CCCNc3ccc(C(=O)N[C@@H](CCC(=O)O)C(=O)O)cc3)cc2c(=O)[nH]1 | 670 | 697 | 3 | 1.76 | 1.51 | 2 | 235 | 6 |
| Nc1nc2[nH]c(CCCCc3ccc(C(=O)N[C@@H](CCC(=O)O)C(=O)O)cc3)cc2c(=O)[nH]1 | > 1000 | > 1000 |  |  |  |  |  |  |
| CC(=O)N(CCCc1cc2c(=O)[nH]c(N)nc2[nH]1)c1ccc(C(=O)N[C@@H](CCC(=O)O)C(=O)O)cc1 | > 1000 | > 1000 |  | 57.2 | 12.8 |  | > 1000 |  |
| Nc1nc2[nH]c(CCCSc3ccc(C(=O)N[C@@H](CCC(=O)O)C(=O)O)cc3)cc2c(=O)[nH]1 | > 1000 | > 1000 | 2 | 2.56 | 0.6 | 6 | 593 | 16 |
| Nc1nc2[nH]c(CCNc3ccc(C(=O)N[C@@H](CCC(=O)O)C(=O)O)cc3)cc2c(=O)[nH]1 | 510 | > 1000 |  | 3.04 | 0.62 |  | 87.4 |  |
| Nc1nc2[nH]c(CCCN(C(=O)C(F)(F)F)c3ccc(C(=O)N[C@@H](CCC(=O)O)C(=O)O)cc3)cc2c(=O)[nH]1 | > 1000 | > 1000 |  | 5.78 | 3.87 |  | 487 | 3 |
| Nc1nc2[nH]c(CCCOc3ccc(C(=O)N[C@@H](CCC(=O)O)C(=O)O)cc3)cc2c(=O)[nH]1 | > 1000 | > 1000 |  | 4.6 | 5.6 |  | > 1000 | 2 |
| Nc1nc2[nH]c(CCCN(C=O)c3ccc(C(=O)N[C@@H](CCC(=O)O)C(=O)O)cc3)cc2c(=O)[nH]1 | > 1000 | > 1000 |  | 35.6 | 0.61 |  | 893 | 16 |

— ChEMBL document CHEMBL4622881, “Design, synthesis and biological evaluation of novel pyrrolo[2,3-d]pyrimidine as tumor-targeting agents with selectivity for tumor uptake by high affinity folate receptors over the reduced folate carrier” (Bioorg Med Chem, 2020)
